Measured values from different studies.
Each line is one published result; the experiments were not run side by side.
ALPI: Intestinal-type alkaline phosphatase (ALPI, Bos taurus, UniProt P19111)
EPHX2: Bifunctional epoxide hydrolase 2 (EPHX2, Homo sapiens, UniProt P34913)
RET: Proto-oncogene tyrosine-protein kinase receptor Ret (RET, Homo sapiens, UniProt P07949)
Maob: Amine oxidase [flavin-containing] B (Maob, Rattus norvegicus, UniProt P19643)
GRM2: Metabotropic glutamate receptor 2 (GRM2, Homo sapiens, UniProt Q14416)
NMUR1: Neuromedin-U receptor 1 (NMUR1, Homo sapiens, UniProt Q9HB89)

`CCCCCCCCN1CC2=C(C1=O)C(c1ccccc1O)NC(=O)N2` (stereo not shown) gave an IC50 of 8710 nM (ALPI; enzyme activity; inhibitor; absorbance).
`O=c1[nH]c2c(Br)cccc2n1C1CCN(S(=O)(=O)c2ccc(I)cc2)CC1` gave an IC50 of 14000 nM (N-glycosylase/DNA lyase (OGG1, Homo sapiens, UniProt O15527); enzyme activity; inhibitor).
`O=C1NC2=C(C(=O)N(Cc3ccccc3)C2)C(c2ccccc2O)N1` (stereo not shown) gave an IC50 of 7670 nM (ALPI; enzyme activity; inhibitor; absorbance).
`O=C(Nc1ccccc1)NC12CC3CC(CC(C3)C1)C2` gave an IC50 of 16.5 nM (EPHX2; enzyme activity; inhibitor; fluorescence).
The IC50 of `Cc1cnc(-c2ccc(-c3ccc(NC(=O)Nc4c(F)cc(F)cc4F)cc3F)c3c2C(=O)NC3)[nH]1` is reported as 14.8 nM (RET; enzyme activity; inhibitor).
`CC(=NN=C1CS(=O)(=O)N(C)c2ccccc21)c1ccc([N+](=O)[O-])s1` gave an IC50 of 1250 nM (Maob; enzyme activity; inhibitor; fluorescence).
`Nc1ncc2c(n1)-c1c([nH]c3ccc(C#CC4CC4)cc13)CCCC2` gave an IC50 of greater than 10000 nM (Phosphatidylinositol 5-phosphate 4-kinase type-2 gamma (PIP4K2C, Homo sapiens, UniProt Q8TBX8); target engagement in cells; BRET).
The IC50 of `O=C(Nc1ccccc1F)NC12CC3CC(CC(C3)C1)C2` is reported as 3.7 nM (EPHX2; enzyme activity; inhibitor; fluorescence).
With `CNC(=O)c1cc2c(Oc3ccc(NC(=O)C4(C(=O)Nc5ccc(F)cc5)CC4)cc3)ccnc2cc1OC` the IC50 was 10 nM (Tyrosine-protein kinase Lck, phosphorylated (LCK, Homo sapiens, UniProt P06239); enzyme activity; inhibitor; radiometric).
The IC50 of `COc1cc2nccc(Oc3ccc(NC(=O)c4cc5c(n(-c6ccccc6)c4=O)CCCC5=O)nc3)c2cc1OC` is reported as greater than 100 nM (Tyrosine-protein kinase Lck (LCK, Homo sapiens, UniProt P06239); enzyme activity in cells; inhibitor; ATP luminescence).
`COc1ccc(-c2nsc(NC(=O)[C@@H]3C[C@H]3C)c2C)cc1` gave an IC50 of greater than 12500 nM (GRM2; calcium signal; antagonist).
`Oc1c2ccccc2c2c3c(cccc13)N=N2` has an IC50 of 736 nM (Tyrosine-protein kinase JAK2 (JAK2, Homo sapiens, UniProt O60674); enzyme activity; inhibitor).
`CC(C)(C)n1nc(-c2ccc3nc(OC4CC4)ccc3c2)c(C(N)=O)c1N` has an IC50 of greater than 10000 nM (Mitogen-activated protein kinase kinase kinase 10 (MAP3K10, Homo sapiens, UniProt Q02779); cell-free assay).
For `COc1ccc(-c2cc(C(N)=O)ncc2OCc2ccn(C)n2)c(F)c1`, the IC50 was 21 nM (GRM2; ion flux; antagonist).
The IC50 of `CC(=NN=C1CS(=O)(=O)N(C)c2ccccc21)c1cc(C)sc1C` is reported as 2610 nM (Maob; enzyme activity; inhibitor; fluorescence).
The IC50 of `COc1ccc2c(Oc3ccc4c(C(=O)Nc5ccccc5N)cccc4c3)ccnc2c1` is reported as greater than 500 nM (RET; enzyme activity; inhibitor).
With `CC12CC3CC(C1)CC(NC(=O)Nc1ccccc1F)(C3)C2` the IC50 was 1.5 nM (EPHX2; enzyme activity; inhibitor; fluorescence).
For `O=C1N=C(Nc2ccccc2)S/C1=C\c1ccccc1OCc1cn(Cc2ccccc2Br)nn1`, the IC50 was 37000 nM (Aldo-keto reductase family 1 member B1 (AKR1B1, Homo sapiens, UniProt P15121); enzyme activity; inhibitor; absorbance; pH 6.2).
`COc1ccc(-c2cc(C(N)=O)ncc2OCc2cnc(OC)nc2)c(F)c1` gave an IC50 of 261 nM (GRM2; ion flux; antagonist).
With `Cc1ccc(C(=O)Nc2ccc(Oc3cc4cnn(C)c4cc3-c3cn[nH]c3)c(F)c2)c(=O)n1-c1ccc(F)cc1` the IC50 was 2000 nM (Proto-oncogene tyrosine-protein kinase receptor Ret (RET, Homo sapiens, UniProt P07949, C634W); phosphorylation in cells; inhibitor; western blot).
With `CC(=NN=C1CS(=O)(=O)N(C)c2ccccc21)c1cccs1` the IC50 was 1980 nM (Maob; enzyme activity; inhibitor; fluorescence).
The IC50 of `O=C1NC2=C(C(=O)N(Cc3ccc(F)cc3)C2)C(c2ccccc2O)N1` (stereo not shown) is reported as 1270 nM (ALPI; enzyme activity; inhibitor; absorbance).
With `CC(C)C[C@H](NC(=O)[C@H](Cc1ccccc1)NC(=O)[C@@H](N)Cc1ccc(O)cc1)C(=O)N[C@@H](Cc1ccccc1)C(=O)N[C@@H](CCCNC(=N)N)C(=O)N1CCC[C@H]1C(=O)N[C@@H](CCCNC(=N)N)C(=O)N[C@@H](CC(N)=O)C(N)=O` the IC50 was 0.661 nM (NMUR1; ligand displacement; radioligand).
With `CC(=NN=C1CS(=O)(=O)N(C)c2ccccc21)c1sccc1C` the IC50 was 2380 nM (Maob; enzyme activity; inhibitor; fluorescence).
`O=C1NC2=C(C(=O)N(c3ccc(F)cc3)C2)C(c2ccc(O)cc2)N1` (stereo not shown) gave an IC50 of 2500 nM (ALPI; enzyme activity; inhibitor; absorbance).
`COc1ccc(-c2cc(C(N)=O)ncc2OCc2ccc(OC)nc2)c(F)c1` gave an IC50 of 224 nM (GRM2; ion flux; antagonist).
`CN1CCN(c2ccc(Nc3ncc4cc(C#N)c(=O)n(C5CCCC5)c4n3)cc2)CC1` has an IC50 of 403 nM (MAP/microtubule affinity-regulating kinase 4 (MARK4, Homo sapiens, UniProt Q96L34); enzyme activity; inhibitor).
`O=C(CCCCCCCCc1ccc(O)cc1)c1c(O)cccc1O` has an IC50 of 18600 nM (EPHX2; enzyme activity; inhibitor; fluorescence).
The IC50 of `O=C(Cc1cccc(Nc2ncnc3[nH]ccc23)c1)Nc1ccc(F)c(Cl)c1` is reported as greater than 20000 nM (RET; enzyme activity; inhibitor; mobility shift).
With `CCC(C)(O)C(=O)N1CCC(NC(=O)Nc2ccc(OC(F)(F)F)c(F)c2)CC1` (stereo not shown) the IC50 was 0.09 nM (EPHX2; enzyme activity; inhibitor).
With `COc1ccc(-c2cc(C(N)=O)ncc2OCc2ccncc2)c(F)c1` the IC50 was 33 nM (GRM2; ion flux; antagonist).
For `O=C1NC2=C(C(=O)N(Cc3ccc(F)cc3)C2)C(c2ccc(O)cc2)N1` (stereo not shown), the IC50 was 4760 nM (ALPI; enzyme activity; inhibitor; absorbance).
For `CC(=NN=C1CS(=O)(=O)N(C)c2ccccc21)c1cc(C)cs1`, the IC50 was 3830 nM (Maob; enzyme activity; inhibitor; fluorescence).
The IC50 of `CC(C)C[C@H](NC(=O)[C@H](Cc1ccccc1)NC(=O)[C@H](Cc1ccc(O)cc1)NC(=O)CNC(=O)[C@H](CCCNC(=N)N)NC(=O)[C@H](CO)NC(=O)[C@H](CCC(N)=O)NC(=O)[C@H](CO)NC(=O)[C@H](C)NC(=O)[C@H](Cc1ccccc1)NC(=O)[C@@H]1CCCN1C(=O)[C@H](CO)NC(=O)[C@H](CCC(N)=O)NC(=O)[C@H](Cc1ccccc1)NC(=O)[C@H](CCC(=O)O)NC(=O)[C@H](CCC(=O)O)NC(=O)[C@H](CC(=O)O)NC(=O)[C@@H](NC(=O)[C@H](CCCNC(=N)N)NC(=O)[C@@H](N)Cc1ccccc1)C(C)C)C(=O)N[C@@H](Cc1ccccc1)C(=O)N[C@@H](CCCNC(=N)N)C(=O)N1CCC[C@H]1C(=O)N[C@@H](CCCNC(=N)N)C(=O)N[C@@H](CC(N)=O)C(N)=O` is reported as 0.107 nM (NMUR1; ligand displacement; radioligand).
`O=C1NC2=C(C(=O)N(c3ccc(F)cc3)C2)C(c2ccccc2O)N1` (stereo not shown) gave an IC50 of 6540 nM (ALPI; enzyme activity; inhibitor; absorbance).
`COc1ccc2cc(C=NN=C3CS(=O)(=O)N(C)c4ccccc43)c(Cl)nc2c1` gave an IC50 of 2220 nM (Maob; enzyme activity; inhibitor; fluorescence).
The IC50 of `COc1ccc(-c2cc(C(N)=O)ncc2OCc2ccc(F)nc2)c(F)c1` is reported as 74 nM (GRM2; ion flux; antagonist).
